PubChem BioAssay AID1040 (The Scripps Research Institute Molecular Screening Center, 2008)
Screen size: about 200,000 compounds; about 2,000 (1%) were called active. Only a selection was taken, and actives are over-represented in it overall. Values without a mark were called inactive.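 The calls were made as follows: active = inhibition above the campaign mean inhibition of all tested compounds plus 3 SD (cut at about 20% in these data); inactive = the rest.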

Biological target: Neuropeptide Y receptor type 1 (Homo sapiens) (UniProt P25929)
Assay: blockers of human neuropeptide Y Y1 receptor – cell-based, primary screen (AID 1040);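 also: 0% = DMSO wells given NPY plus isoproterenol and 100% = isoproterenol alone without NPY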
Details: HEK293-CNG Y1 cells, membrane potential fluorescence; at 3.6 µM; active compounds read high
Outline: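 Test system – HEK293 Y1/CNG channel cell line · Also added – NPY agonist 25 nM, then isoproterenol 1 µM plus Ro 20-1724 25 µM · Compound dosing – one concentration, 3.6 µM, in 0.4% DMSO · Schedule – compound incubation 1 h at room temperature, readout 45 min post-stimulation · Technique – fluorescence, membrane potential probe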

Sequence of Neuropeptide Y receptor type 1 (Homo sapiens) (P25929 whole entry, looked up): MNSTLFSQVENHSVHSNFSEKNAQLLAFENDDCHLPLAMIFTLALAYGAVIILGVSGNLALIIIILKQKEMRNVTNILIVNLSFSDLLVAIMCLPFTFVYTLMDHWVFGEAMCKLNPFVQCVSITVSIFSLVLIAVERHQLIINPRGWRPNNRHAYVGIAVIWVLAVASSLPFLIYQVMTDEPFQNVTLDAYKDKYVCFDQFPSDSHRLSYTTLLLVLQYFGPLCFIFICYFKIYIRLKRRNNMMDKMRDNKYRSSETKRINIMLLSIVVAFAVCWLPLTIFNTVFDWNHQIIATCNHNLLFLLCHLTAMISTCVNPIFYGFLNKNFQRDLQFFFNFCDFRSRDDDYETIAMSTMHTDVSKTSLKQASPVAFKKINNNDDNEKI

SMILES	inhibition
N=c1ccccn1Cc1ccccc1	-3.41%
O=C(CN1CCCC1=O)NCCc1ccccc1	-2.4%
CCc1nnc(NS(=O)(=O)c2ccc(N=Cc3c(O)n(-c4ccccc4)c(=O)[nH]c3=O)cc2)s1	12.6%
COc1cc(Cn2c(N)c(C(=O)NCc3ccco3)c3nc4ccccc4nc32)cc(OC)c1OC	-7.12%
CCOC(=O)c1c(N)n(CCN2CCOCC2)c2nc3ccccc3nc12	-2.58%
NC(=O)Cn1cc(C(=O)c2ccccc2F)c2ccccc21	4.87%
N#Cc1ccc(Cn2cc(C(=O)c3ccco3)c3ccccc32)cc1	21.4% (active)
COc1ccc(C(=O)C2CCCN(Cc3ccc(C)s3)C2)cc1OC (stereo not given)	-3.61%
CC(C)Oc1cccc(C(=O)C2CCCN(C3CCOCC3)C2)c1 (stereo not given)	1.82%
CCOC(=O)c1c(N)n(Cc2ccccc2)c2nc3ccccc3nc12	26.8% (active)
